Bioassay records as filed in PubChem BioAssay.
The list is a sample of the results.
HKDC1 activator = HKDC1 (human) hexokinase activation; Q2TB90; recombinant HKDC1, G6PDH/diaphorase resazurin fluorescence; stronger effect = lower value; activity change, negative = activation, % at 20 µM; hit rate 0.056% among 340,000; AID 493187;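 active = activation of 40% or more at 20 µM, a change of -40% or lower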
Target sequence (Q2TB90 whole entry, looked up): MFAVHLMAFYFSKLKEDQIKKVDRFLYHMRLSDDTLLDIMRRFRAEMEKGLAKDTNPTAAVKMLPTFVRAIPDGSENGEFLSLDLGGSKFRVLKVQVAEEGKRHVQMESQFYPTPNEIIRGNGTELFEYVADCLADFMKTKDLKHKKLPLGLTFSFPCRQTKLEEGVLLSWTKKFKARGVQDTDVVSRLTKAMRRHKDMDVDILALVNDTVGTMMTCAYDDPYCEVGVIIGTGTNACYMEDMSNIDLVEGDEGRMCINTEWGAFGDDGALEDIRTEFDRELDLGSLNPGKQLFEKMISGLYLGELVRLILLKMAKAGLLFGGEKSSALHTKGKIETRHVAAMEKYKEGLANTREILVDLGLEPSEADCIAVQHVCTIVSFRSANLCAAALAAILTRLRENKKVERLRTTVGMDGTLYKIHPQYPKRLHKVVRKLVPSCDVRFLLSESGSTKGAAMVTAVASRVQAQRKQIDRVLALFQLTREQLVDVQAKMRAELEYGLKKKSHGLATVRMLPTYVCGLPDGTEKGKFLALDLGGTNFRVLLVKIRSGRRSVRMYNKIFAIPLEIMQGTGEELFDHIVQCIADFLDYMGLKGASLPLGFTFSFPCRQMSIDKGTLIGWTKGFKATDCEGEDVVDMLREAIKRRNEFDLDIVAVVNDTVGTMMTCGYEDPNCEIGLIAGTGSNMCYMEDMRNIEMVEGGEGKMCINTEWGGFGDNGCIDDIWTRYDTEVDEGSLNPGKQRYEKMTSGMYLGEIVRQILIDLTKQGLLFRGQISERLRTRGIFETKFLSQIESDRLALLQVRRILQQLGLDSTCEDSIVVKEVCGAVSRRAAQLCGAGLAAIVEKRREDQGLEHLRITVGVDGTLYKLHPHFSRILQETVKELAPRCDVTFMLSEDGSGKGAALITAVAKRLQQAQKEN
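Material – in-house human HKDC1 enzyme, G6PDH and diaphorase coupling enzymes · Input – HKDC1 at 5 µg/mL final · Buffer or medium – pH 8.0 Tris with MgCl2 · Dosing – single compound dose of 20 µM, 1% DMSO final · Incubation – 90 min, room temperature · Technique – resorufin fluorescence from 100 µM resazurin, NADP 1 mM, Ex 525/Em 613 nm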
Numbers without * were called inactive.

SMILES	HKDC1 activator
Fc1ccc(N=C2NN=C(c3cc(F)ccc3F)CS2)cc1	-218*
O=C(Nc1ccc2nc(-c3ccco3)c(-c3ccco3)nc2c1)N1CCCCCC1	45
Nc1nc(Cl)c(N)c(NCC2(CO)CC(CCc3ccccc3)C2)n1 (stereo not drawn)	42
CC1(OC(=O)C2CCCC2)C(=O)C=C2C=C(c3ccsc3)N(CCc3c[nH]c4ccccc34)C=C2C1=O (stereo not drawn)	35
Cc1ccccc1C(=O)Nc1ccc2c(C#N)c3nc4ccccc4nc3n2c1	37
Cc1cc(C)n2cc(CSc3nnc(-c4ccccc4)c(-c4ccccc4)n3)nc2n1	38
O=C1C(O)=CC(=C(c2ccccc2)c2ccccc2)c2ccccc21	78
Cc1ccc2cc(CCNC(=O)c3ccc(S(=O)(=O)N4CCCCC4)cc3)c(=O)[nH]c2c1	40
COc1ccc(OC(=O)N2C/C(=C/c3ccccc3)C(=O)/C(=C\c3ccccc3)C2)cc1	36
COc1cccc(OC)c1-c1nn2c(-c3cc(-c4ccccc4)n[nH]3)nnc2s1	44
COC(=O)c1ccccc1NC1=C/C(=N\S(=O)(=O)c2cccs2)c2ccccc2C1=O	39
O=C(OCC(=O)N1CCN(C(=O)c2ccco2)CC1)c1cc(-c2ccccc2)nc2ccccc12	37
Fc1ccccc1N=C1NN=C(c2ccccc2)CS1	-82*
CCN(CC)c1ccc2c(c1)oc(=O)c1c(Cl)cc(=O)oc12	49
Oc1ccc(Br)cc1CNc1cccc2cccnc12	40
Cc1ccc(NC2c3ncccc3C(=O)N2c2ccccc2C)cc1C (stereo not drawn)	56
CC(=NNC(=S)N1CC2CCC(CC2)C1)c1cnccn1	-47*
CCOC(=O)Cn1c2ccc(F)cc2c2nc(C)sc21	-62*
N#Cc1ccc(CSc2nnc(NC(=O)c3ccc4ncsc4c3)s2)cc1	51
CC1C/C(=C/c2ccncc2)C(=O)/C(=C/c2ccncc2)C1 (stereo not drawn)	43
O=C(O)c1ccccc1N=Nc1c(O)[nH]c2ccc([N+](=O)[O-])cc12	37
O=C(NNC(=S)Nc1ccc(Cl)c(Cl)c1)c1ccccn1	-57*
Cc1cc(C(=O)N=Nc2c(O)n(C(C)C)c3ccccc23)n[nH]1	40
C=CCn1c(SCC(=O)Nc2sc3c(c2C#N)CCC(C)C3)nc2cc(C(=O)O)ccc2c1=O (stereo not drawn)	39
O=C1C(Cl)=C(NCc2cccnc2)C(=O)c2ccccc21	-45*
SMILES	HKDC1 activator
O=C(NC(=S)NNC(=O)c1ccccc1O)c1ccco1	-44*
Cc1c(N=C2C=CC(=O)c3ccccc32)c(=O)n(-c2ccccc2)n1C	42
CC(=O)Nc1ccc(C2=NNC(=Nc3cccc(S(=O)(=O)N(C)C)c3)SC2)cc1	-284*
O=C1C(=Cc2ccc(Br)o2)C(=O)c2ccccc21	36
O=C(/C=C/Sc1ccccc1)c1ccccc1	36
CC(=O)c1ccc(NC(=O)c2ccc3nc(-c4ccco4)c(-c4ccco4)nc3c2)cc1	41
O=C(/C=C/c1cccc([N+](=O)[O-])c1)c1ccc([N+](=O)[O-])o1	55
Cc1ccc2oc(C(=O)N3CCC(N4CCSCC4)CC3)c(C)c2c1	35
Cc1ccc(C)c(-n2c3nc(=O)[nH]c(=O)c-3cc3cc([N+](=O)[O-])ccc32)c1	47
CCOC(=O)c1c(C)[nH]c(C2=NNC(=NC3CC3)SC2)c1C	-77*
CCCC[n+]1c2ccccc2cc2ccccc21	42
O=c1cc(O)c2sc(Nc3ccc(Cl)c(F)c3)nc2[nH]1	39
Cc1ccc(C)c(S(=O)(=O)Nc2cc(SCC(=O)O)c(O)c3ccccc23)c1	63
Cc1cc2c(N)cccc2nn1	35
Cc1ccccc1NC(=S)N/N=C/c1ccc(O)cc1O	-42*
COC(=O)c1ccc(NCc2c(O)ccc(O)c2Br)cc1Cl	45
CN1CCN(C2=C(Cl)C(=O)C(c3cnc(N4CCCCC4)s3)=C(Cl)C2=O)CC1	55
O=C1C(N2CCOCC2)=C(n2nnc3ccccc32)C(=O)c2ccccc21	43
O=C(c1c[nH]c(C(=O)C(Cl)(Cl)Cl)c1)c1c(F)cccc1F	38
O=C1/C(=C/Nc2cccc([N+](=O)[O-])c2)CCc2ccccc21	41
CCc1nc2c(c(=O)c3ccccc3n2C)c(=O)n1-c1ccc(F)cc1	48
CCCCC(CC)CN=C(N)NC(N)=NCCCCCCN=C(N)NC(N)=NCC(CC)CCCC (stereo not drawn)	42
Cc1[nH]n(-c2ccccc2)c(=O)c1/C=N/Nc1nncc(-c2ccccc2)n1	-47*
COc1cccc(/C=N/Nc2ccc([N+](=O)[O-])cn2)c1O	36
COc1ccc(N=C2NN=C(c3ccc4c(c3)OCCO4)CS2)cc1	-84*
O=C(COC(=O)c1n[nH]c2ccccc12)c1cccc(Br)c1	38
COc1ccc(S(=O)(=O)/N=C2/C=CC(=O)C(C)=C2C)cc1	52
